Measured values published in article PMC6028879 (Clinical Pharmacokinetics, 2018).

What was measured:
[1] = Drug-drug interaction; type: in vivo, human; details: ITZ 200 mg oral solution once daily; during the blood sampling period for VPR
Outline: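 This was a fixed-sequence, open-label study. In period 1, the test compound was given as a single oral 4 mg tablet, fasted, with water. After a washout of ≥ 4 weeks, itraconazole 200 mg oral solution was given once daily for 14 days. On day 4 the test compound was dosed 1 h after itraconazole. Plasma was sampled to 11 or 13 days and measured by validated LC–MS/MS. Non-compartmental analysis was used. Log-transformed AUC0–11d and Cmax were analysed by ANOVA with treatment and subject effects, giving ratio estimates, 90% CI and 95% PI.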

[2] = ulipristal acetate with ketoconazole; cited from earlier work

| Structure (SMILES) | geometric mean ITZ trough concentrations [1] | increase in exposure with ketoconazole [2] |
| --- | --- | --- |
| CCC(C)n1ncn(-c2ccc(N3CCN(c4ccc(OCC5COC(Cn6cncn6)(c6ccc(Cl)cc6Cl)O5)cc4)CC3)cc2)c1=O (centres unmarked) [ITZ, Itraconazole] | above 530 µg/L |  |
| CC(=O)O[C@]1(C(C)=O)CC[C@H]2[C@@H]3CCC4=CC(=O)CCC4=C3[C@@H](c3ccc(N(C)C)cc3)C[C@@]21C [ulipristal acetate] |  | 5.8 fold |
